# Results as given in PMC10407542 (The Innovation, 2023).
# Key:
# S. aureus biofilm = assay: Activity against mature S. aureus biofilm; format: cell-based, Staphylococcus aureus; details: treatment for 8 h
# [1] = tested on: S.aureus infected skin wound; assay: In vivo anti-infection study, S.aureus infected full-thickness wound model; design: species or system rat; details: SD rats, early stages, n = 5
# Summary of the method: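 Rats bearing S. aureus-infected skin wounds were given PBS (control) or test compound. Wound beds were inspected visually for yellow pus in the early stages. Infection was confirmed by agar plate counts of tissue exudate from wound sites on day 3. Wound healing and wound size were followed over time. Mean ± SD, n = 5.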
substance,measurement,setting,value
N3-Arg-Trp-Arg-Trp-Arg-Trp-NH2 [AMP],minimum eradication biofilm concentration,S. aureus biofilm,"1,280 μmol L^−1"
same,pyogenic infection (yellow pus) on the infected wound bed,[1],not observed
